TAAR1 antagonist: antagonists of human TAAR1 | inhibition, % at 3 µM | 360,000 compounds, 1.5% hits | CHO RD-HGA16 TAAR1, Fluo-8 calcium fluorescence, antagonist | Q96RJ0;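 active = inhibition above a per-plate cutoff, the mean inhibition of test compounds on that plate plus 3 SD, cut at about 49% in these data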;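 also: 0% = DMSO plus EC80 beta-PEA response and 100% = DMSO alone without agonist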
Target sequence (Q96RJ0 whole entry, looked up): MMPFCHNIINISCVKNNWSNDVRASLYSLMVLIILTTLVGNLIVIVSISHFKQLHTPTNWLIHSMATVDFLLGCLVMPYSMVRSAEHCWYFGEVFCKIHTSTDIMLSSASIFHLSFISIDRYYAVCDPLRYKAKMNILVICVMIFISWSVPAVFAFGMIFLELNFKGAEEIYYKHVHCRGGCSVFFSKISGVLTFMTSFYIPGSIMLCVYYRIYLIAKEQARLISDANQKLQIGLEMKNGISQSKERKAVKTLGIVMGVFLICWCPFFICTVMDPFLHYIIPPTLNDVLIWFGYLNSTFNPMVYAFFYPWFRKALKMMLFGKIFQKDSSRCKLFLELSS
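System: RD-HGA16 CHO cells with stable hTAAR1 and Gα16 | Probe or stimulus: EC80 β-phenethylamine stimulus | Dosing: 3 µM, single point | Times: Dye loading 75 min at 37 °C, then 30 min room temperature | Measured by: Fluo-8 calcium-sensitive fluorescence | Read-out basis: % inhibition of agonist calcium response | Replicates: n of 1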
LANA-H2B inh: blocks KSHV LANA binding to histone H2A/H2B; Q9QR71; cell-free LANA-H2A/H2B peptide, fluorescence polarization; inhibition, % (no concentration beside the values); 320,000 compounds, 0.6% hits; AID 2629; in the data active = inhibition mostly above about 10%, no sharp cut-off; inactive = mostly below about 6.7%
GPR7 antagonist: antagonists of human GPR7 (neuropeptides B/W receptor 1). P48145. GPR7-expressing cells, fluorescence antagonist assay. inhibition, % at 4.4 µM. 290,000 compounds, 1.1% hits; in the data active = inhibition above about 16%, passing the limit was not always enough;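 also: cells stimulated with the agonist NPW; 0% = agonist with vehicle and 100% = vehicle without agonist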
Target sequence (P48145 whole entry, looked up): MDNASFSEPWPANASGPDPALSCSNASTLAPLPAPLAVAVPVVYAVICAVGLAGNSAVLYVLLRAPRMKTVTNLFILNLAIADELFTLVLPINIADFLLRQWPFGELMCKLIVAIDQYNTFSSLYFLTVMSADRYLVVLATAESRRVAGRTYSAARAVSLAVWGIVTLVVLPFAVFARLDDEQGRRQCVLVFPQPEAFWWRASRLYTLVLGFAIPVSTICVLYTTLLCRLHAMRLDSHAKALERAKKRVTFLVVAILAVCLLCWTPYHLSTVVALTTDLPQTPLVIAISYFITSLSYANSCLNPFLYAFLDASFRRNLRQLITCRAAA
TRPML3 ag: human mucolipin-3 channel agonism; HEK293 TRPML3-YFP, Fluo-8 calcium fluorescence; 100% = the carbachol control signal; activation, % at 3 µM; 220,000 compounds, 0.29% hits; AID 1448;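 active = activation above its plate's cutoff, the mean activation of the plate's test wells plus 3 SD, cut at about 12% in these data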;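 also: 0% = DMSO only wells and 100% = carbachol wells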
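Material: HEK293 cells stably carrying human TRPML3-YFP; compound dosing: single dose, 3 µM final nominal compound, 0.3% DMSO final; incubation: 1-h 37 °C dye load, 5-s basal, 120-s post-compound reads; technique: Fluo-8 intracellular calcium fluorescence, excitation 470-495 nm, emission 515-575 nm; read-out basis: percent activation from peak-to-basal fluorescence ratio, scaled between DMSO and carbachol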
TRPN1 ag: agonists of zebrafish TRPN1 channel; HEK293 zebrafish TRPN1-YFP, Fluo-8 calcium fluorescence; 100% = response to 87 µM carbachol; activation, % at 3 µM; 220,000 compounds, 0.18% hits;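 active = activation above its plate's cutoff, the mean activation of test wells on that plate plus 3 SD, cut at about 19% in these data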;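 also: 0% = DMSO alone and 100% = 87 µM carbachol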
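Material – zebrafish TRPN1-YFP in HEK293 cells · Doses – 3 µM single point · Schedule – dye 1 h 37 °C plus 30 min RT · Signal – Fluo-8 calcium fluorescence, excitation 470-495 nm, emission 515-575 nm · Read-out – % activation versus carbachol response · Control set – carbachol high, DMSO low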
TAAR1 agonist: agonists of human TAAR1; activation, % at 3 µM; 360,000 compounds, 0.99% hits; CHO RD-HGA16 TAAR1, Fluo-8 calcium fluorescence; vehicle wells 0%, saturating PEA agonist 100%; Q96RJ0;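 active = activation above the mean activation of all test compounds in the run plus 3 SD, cut at about 38% in these data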
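Repeats: no replicates (n 1) | Material: CHO-derived RD-HGA16 cells with stable Gα16 and human TAAR1 | Technique: Kinetic Fluo-8 calcium fluorescence | Schedule: 17-24 h seeding, 75 min 37 °C dye, 30 min RT | Evaluation: % activation from peak over basal fluorescence ratio, DMSO-to-PEA scaled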
nonsel antag count: nonselective antagonist in TAAR1 antagonist counter-screen; shares compounds with TAAR1 antagonist; counterscreen cell line, calcium fluorescence, antagonist mode; inhibition, % at 3 µM; 2,400 compounds, 77% hits; AID 651780; in the data active = inhibition above about 22%;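 also: CHO-Ga16 host cells stimulated with ATP at an EC80 level; 0% = agonist EC80 plus vehicle and 100% = vehicle without agonist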
TAAR1 antag conf: confirmation of human TAAR1 antagonists; shares compounds with TAAR1 antagonist; inhibition, % at 3 µM; 2,400 compounds, 40% hits; TAAR1-expressing cells, fluorescence antagonist read-out; in the data active = inhibition above about 49%;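 also: CHO-Ga16 host cells challenged with agonist PEA near its EC80; 0% = agonist at EC80 plus vehicle and 100% = vehicle with no agonist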
Ga16 nonsel ag: nonselective Ga16 agonist in TAAR1 antagonist counter-screen. AID 651953. shares compounds with TAAR1 antagonist. Ga16-expressing cells, calcium fluorescence, agonist counterscreen. 2,400 compounds, 18% hits. activation, % at 3 µM; in the data active = activation above about 12%;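 also: 0% = vehicle wells and 100% = saturating stimulus response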
TAAR1 ag count: activates human TAAR1 in antagonist counter-screen; shares compounds with TAAR1 antagonist; hTAAR1 cell line, fluorescence activation, agonist mode; activation, % at 3 µM; 2,400 compounds, 2% hits; AID 651955; in the data active = activation above about 37%;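 also: CHO cells stably expressing TAAR1 with calcium dye readout; 0% = DMSO vehicle and 100% = full agonist response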
The depositor's hits bear a star; . = not tested or not shown. The list is not random: actives were taken first. Their share in the collection is about 3.4%.

SMILES	TAAR1 antagonist	LANA-H2B inh	GPR7 antagonist	TRPML3 ag	TRPN1 ag	TAAR1 agonist	nonsel antag count	TAAR1 antag conf	Ga16 nonsel ag	TAAR1 ag count
COc1ccc(O)c(/C=N/NC(=O)c2c(C)nnn2-c2nonc2N)c1	-6	-2	-5	0	-2	0	.	.	.	.
CNc1nc(NCc2cccc(OC)c2)c2sccc2n1	21	.	.	.	.	27	.	.	.	.
COc1ccc(C(=O)Nc2cccc(/C=C/c3nc4ccccc4c(=O)[nH]3)c2)cc1	55*	-3	-3	0	2	13	16	38	7	4
CC(=O)C1=C(O)C(=O)N(c2ccc(O)cc2)C1c1ccccc1Cl (centres undefined)	2	5	-8	.	.	6	.	.	.	.
CCn1cc(C(=O)NCC2CCCO2)c(=O)c2cc(S(=O)(=O)N(C)C3CCCCC3)ccc21 (centres undefined)	52*	5	-11	1	2	10	20	38	6	5
CC1=NN(c2nc(N)nc(/C(C#N)=C/c3ccc([N+](=O)[O-])o3)n2)C(C)(C)C1	59*	.	.	.	.	22	57*	66*	23*	28
COC[C@@H](O)[C@H]1OCc2cc(OC)ccc2[C@@H]1/C=C/c1ccccc1	0	.	.	.	.	3	.	.	.	.
C[C@H]1Cn2cnc(C(=O)N3CCN(c4ccccc4)CC3)c2C(=O)N1	5	.	.	.	.	-1	.	.	.	.
N#C/C(=C/c1cccc(O)c1)C(=O)NCc1ccc(Cl)cc1	-20	-3	0	.	.	13	.	.	.	.
O=C(Nc1ccc(-c2cn3ccsc3n2)cc1)C1COc2ccccc2O1 (centres undefined)	60*	-1	-2	2	8	24	38*	56*	15*	11
CC(C)(C)[C@@H]1COC(=O)[C@H](Cc2ccc(F)cc2)C/C=C\C[C@H](CC(=O)N(CCO)Cc2ccccc2)C(=O)N1	50*	2	.	.	.	33	19	40	9	12
CC(C)c1c(C(=O)N/N=C/c2c[nH]c3ccccc23)nnn1-c1nonc1N	75*	4	24	.	.	33	40*	62*	18*	18
CN(c1ccccc1)S(=O)(=O)c1cccc(NC(=O)CCNC(=O)c2ccc([N+](=O)[O-])cc2)c1	37	1	.	.	.	4	.	.	.	.
CN(c1ccccc1)S(=O)(=O)c1cc(C(=O)N2CCN(c3ccccn3)CC2)ccc1Cl	60*	-3	-14	2	3	7	19	34	6	5
CCN(C[C@H]1N[C@@](Cc2ccccc2)(C(=O)OC)[C@H]2C(=O)N(C)C(=O)[C@@H]12)S(=O)(=O)c1ccc(C(F)(F)F)cc1	75*	-2	.	.	.	14	23*	46	8	9
COc1ccccc1NC(=O)c1ccc(S(=O)(=O)N(C)c2ccccc2)cc1	-1	.	.	.	.	0	.	.	.	.
COCCN1Cc2cc(C(=O)OC)c3c(c2C1=O)c1cc(F)ccc1n3C(=O)c1ccccc1	74*	.	.	.	.	13	32*	49*	8	7
O=C(O)C1CCCN1C(=O)c1cccc(Cl)c1 (centres undefined)	-21	.	.	.	.	2	.	.	.	.
COc1ccc(-c2cc(C(=O)N(C)CC(=O)Nc3ccccc3C(F)(F)F)c3ccccc3n2)cc1OC	67*	.	.	.	.	22	34*	49*	8	9
COc1ccccc1N=c1scc(-c2ccc3c(c2)NC(=O)CO3)n1CC1CCCO1 (centres undefined)	43	5	-9	0	0	11	.	.	.	.
CCCc1cc(C(=O)Nc2ccc(C(=O)c3ccccc3)cc2)n(C)n1	72*	2	16	.	.	-1	34*	55*	7	4
OC[C@@H]1CN(Cc2cccc(C(F)(F)F)c2)C[C@H](n2cnc3c(NCc4ccco4)ncnc32)O1	74*	.	.	.	.	17	23*	39	11	11
COc1cc(C(=O)OCCc2cc3ccccc3c(=O)o2)cc(OC)c1OC	65*	4	.	.	.	9	27*	39	8	5
COC(=O)Nc1sc2c(c1C(=O)NCc1ccco1)CCCC2	107*	-5	-4	0	0	-3	6	-8	4	5
C[C@@H]1C=CCCO[C@]12C(=O)Nc1ccccc12	-6	.	.	.	.	0	.	.	.	.
SMILES	TAAR1 antagonist	LANA-H2B inh	GPR7 antagonist	TRPML3 ag	TRPN1 ag	TAAR1 agonist	nonsel antag count	TAAR1 antag conf	Ga16 nonsel ag	TAAR1 ag count
CCO[C@@H]1OC(C(=O)Nc2ccccc2)=C[C@H](c2ccc3c(c2)OCO3)[C@H]1CCCO	49*	-1	-22	1	1	19	19	25	6	7
CCO[C@@H]1OC(C(=O)N2CCN(Cc3ccc4c(c3)OCO4)CC2)=C[C@H](C2CCCCC2)[C@H]1CCCO	67*	-7	16	-1	-1	15	29*	45	9	7
COCC(=O)Nc1sc2c(c1C(=O)OC)CCCC2	-9	-2	-4	-1	0	1	.	.	.	.
CCOc1ccc(C(C(=O)NCC2CCCO2)N(C(=O)c2snc(C(N)=O)c2N)c2cccc(F)c2)cc1 (centres undefined)	56*	-3	-1	.	.	17	28*	50*	10	23
Cc1nn(CCc2nn[nH]n2)c2nc(-c3ccc(C4CCCCC4)cc3)cc(C(F)(F)F)c12	80*	2	5	1	-1	8	89*	68*	6	3
CCCS(=O)(=O)NC(=O)C1(C)CCCN(C(=O)c2cccc(Cl)c2)C1 (centres undefined)	-2	.	.	.	.	1	.	.	.	.
CN1C[C@H]2CON(C)[C@H]2C[C@H]1c1cccc(-c2ccccc2)c1	-7	.	.	.	.	2	.	.	.	.
CC(C)=NNc1nc2c(c(=O)[nH]c(=O)n2C)n1CCCc1ccccc1	-9	3	-21	.	.	2	.	.	.	.
O=CNc1c(Cl)cc2c(c1Cl)Cc1cc([N+](=O)[O-])ccc1-2	2	.	.	.	.	1	.	.	.	.
COc1ccc(OCC(O)CNC(C)c2ccccc2)cc1 (centres undefined)	-26	0	6	.	.	4	.	.	.	.
COc1ccc(C(=O)N2N=C(c3cccc(NS(C)(=O)=O)c3)CC2c2cccs2)cc1 (centres undefined)	61*	-7	5	.	.	13	31*	48	10	12
CC(C)(C)c1ccc(-c2cc(C(=O)NNC(=O)Nc3ccccc3)c3ccccc3n2)cc1	14	-1	-20	1	-1	0	.	.	.	.

Screens deposited in PubChem BioAssay by several laboratories.
